The values below come from ChEMBL document CHEMBL1144429, “Computational strategies in discovering novel non-nucleoside inhibitors of HIV-1 RT” (J Med Chem, 2005).

Structures are written as SMILES.

Experiment [1] concerns MT4. Nature of the experiment: Ratio of CC50 to that of EC50. It is filed as functional, Homo sapiens. The method, boiled down:
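Selectivity index is calculated as CC50/EC50. Both values come from the parallel MT-4 assays: cell viability for CC50 and protection from HIV-1-induced cytopathic effect for EC50.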

Experiment [2] has as its system MT4. Nature of the experiment: Concentration required to reduce HIV-1-induced cytopathic effect in MT-4 cells. The note with it: Homo sapiens. The format is functional, cell-based. The method, boiled down: (§1)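 MT-4 cells infected with HIV-1. The read-out is protection against virus-induced cytopathic effect. EC50 is the concentration giving a 50% reduction of the cytopathic effect. Uninfected MT-4 cytotoxicity was run in parallel.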
In general terms: Cytopathic effects are the visible damage that an infection or toxin causes in cultured cells.

Experiment [3] relates to MT4. Nature of the experiment: Cytotoxic concentration required to reduce MT-4 cell viability. It is filed as functional. The note with it: Homo sapiens. In a few lines: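 Viability of MT-4 cells was measured with compound alone, in parallel with the HIV-1 cytopathic-effect assay. CC50 is the concentration reducing MT-4 cell viability by 50%.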
Experiment [4] has as its target Human immunodeficiency virus type 1 reverse transcriptase (Human immunodeficiency virus 1, UniProt Q72547). Nature of the experiment: Concentration required to inhibit in vitro RNA-dependent DNA polymerase activity of reverse transcriptase. In a few lines:
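Recombinant HIV-1 RT. RNA-dependent DNA polymerase activity was measured in vitro. IC50 is the concentration inhibiting this polymerase activity by 50%.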

For experiment [5], the system named is MT4. Nature of the experiment: Concentration required to reduce HIV-1-induced cytopathic effect in MT-4 cells; NA = not active. It is filed as functional, cell-based, Homo sapiens. In a few lines:
as §1

For experiment [6], the system named is MT4. Nature of the experiment: Compound was tested for inhibition of the cytopathic effects of HIV-1 (IIIB) in MT-4 cells. It is filed as functional, cell-based. The following applies: Homo sapiens. In a few lines:
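HIV-1-induced cytopathic effect measured in MT-4 cell cultures. EC50 is the concentration reducing the cytopathic effect by 50%. Cytotoxicity in MT-4 cells was run in parallel.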

The test system of experiment [7] is CCRF-CEM. Nature of the experiment: Concentration required to protect CEM cells against Mutant E138K Strain. It is filed as functional, cell-based. The following applies: Homo sapiens. In a few lines:
(§2)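 CEM cell cultures were infected with mutant HIV-1 strains, each carrying a single NNRTI-resistance mutation in RT. EC50 is the concentration protecting CEM cells against HIV-induced cytopathogenicity by 50%.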

Experiment [8] relates to CCRF-CEM. Nature of the experiment: Concentration required to protect CEM cells against Mutant K103N Strain. The format is functional, cell-based. The note with it: Homo sapiens. The method, boiled down:
as §2

Experiment [9] relates to CCRF-CEM. Nature of the experiment: Concentration required to protect CEM cells against Mutant L100I Strain. It is filed as functional, cell-based. The note with it: Homo sapiens. The method, boiled down:
as §2

Experiment [10] has as its system CCRF-CEM. Nature of the experiment: Concentration required to protect CEM cells against Mutant Y181C Strain. The format is functional, cell-based. The note with it: Homo sapiens. The method, boiled down:
as §2

Experiment [11] concerns CCRF-CEM. Nature of the experiment: Concentration required to protect CEM cells against Mutant Y188H Strain. The note with it: Homo sapiens. It is filed as functional, cell-based. The method, boiled down:
as §2

On to `Oc1nc2cc(Cl)ccc2n1Cc1c(F)cccc1F`, for which the Ratio with MT4 [1] is reported as above 14. Moreover, in the experiment with MT4 [2], the 50% effective concentration (EC50) (usually the concentration that produces a half-maximal response) turned out to be 29.6 µM. The CC50 (commonly the concentration at which the toxic effect on the cells reaches its halfway point) in the experiment with MT4 [3] was above 424 µM. Also, 60 µM corresponded to half-maximal inhibition in experiment [4] (IC50).
`O=c1oc2ccc(Cl)cc2n1Cc1c(F)cccc1F`: the Ratio in the experiment with MT4 [1] is reported as above 91. The molecule also displayed an EC50 in the experiment on MT4 [2] of 3.72 µM. In the experiment with MT4 [3], this molecule returned a CC50 above 382 µM. In addition, the IC50 (as a rule, the point on the concentration scale where inhibition reaches its midpoint) in [4] amounted to 20 µM.
On to `CC(C)c1ccc(Cn2c(O)nc3ccc(Cl)cc32)cc1`, for which, in the experiment on MT4 [1], the Ratio is given as above 147. This molecule gave an EC50 in the experiment on MT4 [2] of 2.83 µM. The molecule further gave a cytotoxic concentration (CC50) in the experiment on MT4 [3] above 415 µM. This molecule also registered an IC50 in [4] of 16.2 µM.
For `Oc1nc2ccc(Cl)cc2n1Cc1c(Cl)cccc1Cl`, in the experiment on MT4 [1], the Ratio was found to be 83. Further, in the experiment on MT4 [2], the EC50 stood at 3.79 µM. In the experiment with MT4 [3], this molecule returned a CC50 of 315 µM. Further, half-maximal inhibition in experiment [4] (IC50) was put at 7.5 µM.
In the case of `Oc1nc2ccc(Cl)cc2n1Cc1cccc2ccccc12`, in the experiment with MT4 [1], the Ratio is listed as 57. Further, in the experiment on MT4 [2], the EC50 is 0.87 µM. The molecule further registered a cytotoxic concentration (CC50) in the experiment on MT4 [3] of 50 µM. This molecule displayed an IC50 in experiment [4] of 12.7 µM.
Consider `Oc1nc2ccc(Cl)cc2n1CC1CCCCC1`, for which, in the experiment with MT4 [5], the EC50 entry is given as “Not Active”. In the experiment with MT4 [3], this molecule returned a CC50 of 9.5 µM. For the same molecule, in experiment [4], the 50% inhibitory concentration (IC50) amounted to 50 µM.
For `Oc1nc2ccc(Cl)cc2n1Cc1ccc2ccccc2c1`, the Ratio with MT4 [1] is given as above 64. Besides, the EC50 with MT4 [2] worked out at 6.35 µM. In the experiment with MT4 [3], this molecule gave a CC50 above 405 µM. Also, the IC50 in [4] was found to be 5.2 µM.
For the molecule `O=c1[nH]c2ccc(Cl)cc2n1Cc1c(F)cccc1F`, the Ratio in the experiment with MT4 [1] is reported as above 1766. In addition, the EC50 in the experiment with MT4 [6] is 0.24 µM; in the experiment on MT4 [2], 0.24 µM; in the experiment with CCRF-CEM [7] it was 2.9 µM; in the experiment with CCRF-CEM [8] it was above 20 µM; in the experiment on CCRF-CEM [9], 2 µM; in the experiment on CCRF-CEM [10], above 20 µM. This molecule also showed an EC50 in the experiment on CCRF-CEM [11] above 20 µM. In the experiment on MT4 [3], this molecule displayed a 50% cytotoxic concentration (CC50) above 424 µM. Inhibition in [4] was half-maximal at 2.86 µM (IC50).
As to `Fc1cccc(F)c1C1SCc2nc3ccccc3n21` (configuration not stated) [THIAZOLOBENZIMIDAZOLE], in the experiment on MT4 [1], the Ratio is on record as 45. Also, the concentration giving a half-maximal response (EC50) with MT4 [6] is 1.39 µM; in the experiment with MT4 [2], 1.1 µM; in the experiment on CCRF-CEM [7] it was 1.73 µM; in the experiment with CCRF-CEM [8], 15.6 µM; in the experiment with CCRF-CEM [9] it was 3.12 µM; in the experiment with CCRF-CEM [10] it was 13.8 µM. The same molecule returned a concentration for a half-maximal effect (EC50) with CCRF-CEM [11] of 4.16 µM. The molecule also displayed a CC50 in the experiment with MT4 [3] of 50 µM. This molecule also showed an IC50 in experiment [4] of 24.6 µM.
